Only some compounds are listed: those with a hit (about 3.1% of all), similar ones and a draw of the others.
ADAM10 inh: human ADAM10 inhibitors, primary screen, biochemical, QFRET, HTS | Disintegrin and metalloproteinase domain-containing protein 10 (Homo sapiens), O14672 | recombinant ADAM10, EDANS/DABCYL FRET peptide cleavage, 3 h | inhibition, % at 7 µM | 0.62% of 370,000 active | AID 720582, 2013;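 active = inhibition above a per-campaign cutoff equal to the mean of compounds falling between control-based bounds plus 3 SD, cut at about 20% in these data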;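 note: 0% = DMSO wells while the 100% control is not disclosed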
V-ATPase pHluor: regulators of yeast V-ATPase proton pumping, primary screen, pHLuorin cytosolic pH fluorescence; S. cerevisiae; response, % at 10 µM; 0.37% of 350,000 active; AID 504577, 2011; in the data active = response mostly above about 7.3%, no sharp cut-off; inactive = mostly below about 5.4%; note: actives read high
ADAM17 inh: ADAM17 inhibitors, primary screen, biochemical, QFRET; Disintegrin and metalloproteinase domain-containing protein 17 (Homo sapiens), P78536; recombinant ADAM17, EDANS/DABCYL FRET peptide cleavage; inhibition, % at 6.95 µM; 0.83% of 370,000 active;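 active = inhibition above the mean of compounds lying between control limits plus 3 SD, set per campaign, cut at about 8.5% in these data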;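 note: 0% = DMSO-only wells as the low control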
Target sequence (P78536 215-824 limits assumed): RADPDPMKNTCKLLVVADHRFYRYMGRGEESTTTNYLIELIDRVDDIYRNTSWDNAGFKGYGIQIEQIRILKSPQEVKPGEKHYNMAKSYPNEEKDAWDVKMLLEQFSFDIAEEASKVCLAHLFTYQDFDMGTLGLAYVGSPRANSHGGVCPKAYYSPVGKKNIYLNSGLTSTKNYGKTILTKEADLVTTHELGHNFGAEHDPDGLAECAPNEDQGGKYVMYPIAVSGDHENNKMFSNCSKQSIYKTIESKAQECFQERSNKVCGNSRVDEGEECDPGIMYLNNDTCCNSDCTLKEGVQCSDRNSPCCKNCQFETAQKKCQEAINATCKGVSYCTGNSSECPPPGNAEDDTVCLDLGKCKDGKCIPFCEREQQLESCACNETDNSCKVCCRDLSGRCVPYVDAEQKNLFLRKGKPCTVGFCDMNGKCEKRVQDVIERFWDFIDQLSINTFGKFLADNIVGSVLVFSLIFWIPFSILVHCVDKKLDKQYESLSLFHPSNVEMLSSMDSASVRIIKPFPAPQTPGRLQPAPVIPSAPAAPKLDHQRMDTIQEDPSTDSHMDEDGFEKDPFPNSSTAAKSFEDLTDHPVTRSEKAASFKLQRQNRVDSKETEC
Lipid droplet: inhibitors of hepatocyte lipid droplet formation, primary screen, imaging, high-throughput imaging, BODIPY stain; 0.4% of 240,000 active; AML12 mouse hepatocytes, oleate lipid droplets; inhibition, % at 6.5 µM;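 active = lipid droplet intensity inhibited by at least 50%, with more than 500 cells counted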
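Assay system: AML12 hepatocytes (mouse) / Also added: 100 µM oleic acid challenge / Times: overnight treatment with compound plus oleate / Detection: high-content imaging of BODIPY-stained droplets and DAPI nuclei / Evaluation: % inhibition of lipid droplet signal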
MPTP block: mitochondrial permeability transition pore inhibitors, primary screen, biochemical, isolated mouse mitochondria, absorbance. Ca2+ swelling absorbance, 30 min. inhibition, % at 10 µM. 1.4% of 360,000 active. AID 602449, 2012;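 active = inhibition of 50% or more, scaled per plate between neutral and stimulator controls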;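 note: 0% = DMSO wells given calcium and 100% = 1 mM EGTA wells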
aDG glyco act: activators of alpha-DG glycosylation, primary screen, uHTS, Pro5-aDG cells, AlphaScreen. activation, % at 10 µM. 0.22% of 360,000 active. alpha-DG glycosylation AlphaScreen (IIH6); 0% Pro5, 100% B10-LARGE cell signal;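 active = activation of at least 8% versus controls, or a plate z-score of at least 8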;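 note: Pro5 are CHO cells carrying HIG-tagged alpha-DG that lacks glycosylation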
MPTP counter: fluorescence retest of MPTP screen hits in isolated mitochondria, single concentration | shares compounds with MPTP block | membrane potential, Rhodamine 123 fluorescence | inhibition, % at 10 µM | 78% of 5,000 active; in the data active = inhibition above about 22%;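 note: 0% = DMSO vehicle and 100% = positive control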
aDG glyco conf: alpha-DG glycosylation enhancers, retest, confirmation, single concentration, Pro5-aDG cells. shares compounds with aDG glyco act. AID 651671, 2012. 17% of 600 active. activation, % at 10 µM (by protocol). IIH6 AlphaLISA; scaled to LARGE-overexpressing B10 cells as 100%;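 active = activation of at least 7% in one or more replicates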;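 note: cells exposed to compound for two days before detection; 0% = DMSO-treated Pro5 cells and 100% = DMSO-treated B10-LARGE cells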
ADAM10 confirm: human ADAM10 inhibitors, confirmation, biochemical, QFRET, triplicate; shares compounds with ADAM10 inh; ADAM10 QFRET peptide cleavage, EDANS fluorescence; inhibition, % at 6.95 µM; 1% of 2,100 active; AID 743208, 2013;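 active = inhibition above about 20% chosen separately for each screening run, limit read from the data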;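 note: 0% = DMSO wells and 100% = marimastat wells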
ADAM17 ctr: ADAM17 inhibitors, counter-screen for ADAM10 exosite inhibitor project, biochemical, QFRET, high throughput. shares compounds with ADAM10 inh. ADAM17 QFRET peptide cleavage, EDANS fluorescence. inhibition, % at 6.95 µM. 0.5% of 2,100 active. AID 743214, 2013;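 active = mean triplicate inhibition above the solvent-only control wells' mean plus 3 SD, cut at about 12% in these data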;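 note: 0% = DMSO wells and 100% = marimastat wells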
ADAM10 ctr: ADAM10 inhibitors, counter-screen for ADAM17 exosite inhibitor project, biochemical, FRET, human ADAM10 | shares compounds with ADAM17 inh | recombinant ADAM10, EDANS/DABCYL FRET peptide cleavage, 3 h | inhibition, % at 6.95 µM | 47% of 2,900 active;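 active = mean inhibition over the triplicate runs exceeds the activity threshold set in the earlier primary screen, cut at about 20% in these data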;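 note: 0% = DMSO wells and 100% = marimastat wells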
ADAM17 confirm: ADAM17 inhibitors, hit retest, confirmation, biochemical, QFRET peptide cleavage | 65% of 2,900 active | shares compounds with ADAM17 inh | inhibition, % at 6.95 µM | recombinant ADAM17, EDANS/DABCYL QFRET peptide cleavage;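 active = mean inhibition across replicates above the hit cutoff set in the primary screen, cut at about 8.5% in these data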;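 note: 0% = DMSO wells and 100% = marimastat wells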
* marks the source's active call; other numbers are inactive results; i = inactive; / = no result shown.

SMILES	ADAM10 inh	V-ATPase pHluor	ADAM17 inh	Lipid droplet	MPTP block	aDG glyco act	MPTP counter	ADAM10 ctr	ADAM17 confirm	others
Cc1cc(C)c(CN2CCN(C(=O)Cn3cnc4c(NCc5ccccc5)ncnc43)CC2)c(C)c1	28*	0	16*	/	80*	1	84*	29*	14*	ADAM10 confirm=3;ADAM17 ctr=1
COC1=C[C@H](C(=O)NCc2ccccn2)[C@@]2(C)Cc3ccccc3[C@H]2CC1=O	-13	/	-2	/	/	/	/	/	/
O=C(Nc1ccc(OCC(F)(F)C(F)F)c(C(F)(F)F)c1)c1ccc(Cl)cc1	25*	3	4	/	91*	1	84*	/	/	ADAM10 confirm=10;ADAM17 ctr=3
CCCc1ccc(C(C)NC(=S)NCc2ccc(F)cc2)cc1 (stereo unspecified)	12	-2	9.1*	-5	64*	0	91*	34*	17*
C/C=C/C=C/C(=O)N1C[C@H](C)N(C)C[C@H]1C	-5	/	-4	/	/	/	/	/	/
O=C(Nc1cccc(Cl)c1)c1cc(S(=O)(=O)NCCc2ccc(Cl)cc2)ccc1F	29*	/	13*	-30	70*	0	71*	34*	17*	ADAM10 confirm=11;ADAM17 ctr=4
O=C(Nc1ccc(C(O)(C(F)(F)F)C(F)(F)F)cc1)c1ccc(Cl)c([N+](=O)[O-])c1	34*	-1	16*	22	83*	0	67*	49*	22*	ADAM10 confirm=4;ADAM17 ctr=2
C[C@H]1[C@H](NCc2cccnc2)CC[C@@]23CCCN2C(=O)CCC[C@@H]13	1	/	-1	/	/	/	/	/	/
FC(F)(F)c1cccc(NC(=S)NNC(=S)NCc2ccccc2)c1	20*	-2	12*	/	79*	0	72*	31*	19*	ADAM10 confirm=6;ADAM17 ctr=3
Oc1ccc(CNc2ccccc2Br)c2cccnc12	-2	/	-2	/	/	/	/	/	/
CC(C)C[C@@H]1COc2cc(Br)ccc2S(=O)(=O)N1Cc1cn(Cc2ccc(F)cc2)nn1	-9	/	-4	/	/	/	/	/	/
Cc1nn(-c2ccccc2)c(N)c1N=Nc1ccccc1	5	-2	1	-5	2	0	/	/	/
Cc1ccc(CN2CCCCC(NC(=O)c3c(F)cccc3F)C2=O)cc1 (stereo unspecified)	0	/	-1	/	/	/	/	/	/
O=C(Nc1ccc(Cl)c(Cl)c1)c1ccc(Cn2cc(Cl)cn2)cc1	29*	-4	8	7	54*	4	87*	/	/	ADAM10 confirm=8;ADAM17 ctr=2
Cc1ccc(C2C(/C=C3/SC(=S)NC3=O)=C(c3cccs3)Oc3ccccc32)cc1 (stereo unspecified)	20*	-5	5	6	99*	0	48*	/	/	ADAM10 confirm=14;ADAM17 ctr=2
COc1ccc(N=c2cc(-c3ccc(OC)cc3)oc3ccccc23)cc1	i	4	-160	25	27	-1	/	/	/
O=C(c1cccc(F)c1F)N(Cc1ccccn1)CC1CCCO1 (stereo unspecified)	-1	/	1	/	/	/	/	/	/
CC(C)(C)NNC(=S)Nc1cccc(C(F)(F)F)c1	6	1	1	12	3	0	/	/	/
Cc1cccc(Oc2cc(NC(=O)Cn3cnc([N+](=O)[O-])n3)cc([N+](=O)[O-])c2)c1	28*	2	8	27	77*	0	66*	/	/	ADAM10 confirm=5;ADAM17 ctr=2
O=C1NC(=Nc2ccc(Cl)cc2)/C(=C/c2ccco2)S1	-3	0	-1	-1	79*	0	56*	/	/
CCOC(=O)C1=C(C)NC(C)=C(C(=O)OC)C1c1cccc(Cl)c1Cl (stereo unspecified)	-79	2	-27	-1	0	0	/	/	/
O=C(Nc1cccc([N+](=O)[O-])c1)Nc1ccc2c(c1)OCCO2	12	-2	8.9*	23	62*	0	91*	12	8
CCCCCCNC(=O)C1CSCCS(=O)(=O)N1Cc1ccccc1 (stereo unspecified)	-1	/	0	/	/	/	/	/	/
CCN(CC)c1ccc(C(=C2C=CC(=[N+](CC)CC)C=C2)c2ccc(N(CC)CC)cc2)cc1	23*	-2	7	/	137*	-2	74*	/	/	ADAM10 confirm=0;ADAM17 ctr=0
Cc1ccc(NC(=O)c2cc(S(=O)(=O)NCCc3ccccc3)ccc2F)cc1Cl	23*	-1	16*	-15	56*	1	71*	24*	14*	ADAM10 confirm=10;ADAM17 ctr=3
O=C(CSc1ccccn1)Nc1nc2ccccc2s1	6	4	1	-2	-1	0	/	/	/
Brc1ccccc1OCCCCn1cnc2ccccc21	6	1	-2	/	85*	10*	90*	/	/	aDG glyco conf=2
COCC(C)N=C1NN=C(c2cc(C)n(Cc3ccccc3Cl)c2C)CS1 (stereo unspecified)	-72	-1	-23	1	79*	5.6*	83*	/	/	aDG glyco conf=0

From PubChem BioAssay
